STAT1 activator – increases IFN-gamma driven STAT1 reporter signal. AID 932. NIH 3T3 STAT1-luciferase reporter, luminescence; 100% = IFN-gamma alone, no compound. activation (% of control), % at 5.5 µM. 200,000 compounds, 2.6% hits;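 active = activation above the screen-wide mean activation plus 3 SD, cut at about 130% in these data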;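 also: raw ratio to IFN-gamma control signal so 100% means no change and 0% no light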
APP 5'UTR act – APP 5'UTR luciferase reporter activation | SH-SY5Y APP 5'UTR luciferase reporter, luminescence; zero percent = DMSO vehicle wells | 190,000 compounds, 1% hits | activation, % at 2 µM | AID 1276;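 active = activation above a set limit, based on mean plus 3 SD of controls, cut at about 140% in these data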
STAT3 blocker – reduces IL-6 driven STAT3 reporter signal. 190,000 compounds, 0.89% hits. U3A cells, IL-6 STAT3-luciferase reporter, luminescence; host cell line lacks STAT1. inhibition, % at 5.5 µM;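 active = inhibition above the mean inhibition across all screened compounds plus 3 SD, cut at about 44% in these data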;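 also: 0% = DMSO only wells and 100% = 100 µM nifuroxazide control wells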
STAT3 activator – activators of IL-6 induced STAT3 signaling | activation (% of control), % at 5.6 µM | 190,000 compounds, 0.91% hits | U3A cells, IL-6 STAT3-luciferase reporter, luminescence; 100% = signal with IL-6 EC80 alone;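 active = activation above the screen-wide mean of compound activation plus 3 SD, cut at about 130% in these data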;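 also: 0% = background luminescence of wells with medium and substrate only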
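Material: STAT3-luciferase reporter U3A cells. Controls: IL-6-treated wells, 100% activation. Read-out: % activation versus median of IL-6-stimulated wells. Probe or stimulus: IL-6 stimulus at 33 ng/mL final. Timing: compound 1 h, then IL-6 6 h at 37 °C. Signal: reporter luminescence signal.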
NF-kB expr up – NF-kB expression increase, human neuronal cells. NF-kB reporter expression; active compounds read high. 190,000 compounds, 1.6% hits. fold change at 12.5 µM. AID 1239; in the data active = fold change above about 3.3
STAT1 blocker – inhibitors of IFN-gamma induced STAT1 signaling. inhibition, % at 5.5 µM. 200,000 compounds, 0.35% hits. NIH 3T3 STAT1-luciferase reporter, luminescence;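 active = inhibition above a set limit, the mean inhibition across all tested compounds plus 3 SD, cut at about 34% in these data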;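 also: 0% = IFN-gamma with DMSO and 100% = IFN-gamma with 300 µM nifuroxazide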
STAT1 act conf – confirmation of STAT1 signaling activators | shares compounds with STAT1 activator | NIH 3T3 STAT1-luciferase reporter, IFN-gamma potentiation, luminescence; 100% = IFN-gamma EC80 alone, no compound | activation (% of control), % at 5.7 µM | 1,200 compounds, 97% hits;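 active = activation above a set limit carried over from the earlier primary STAT1 screen, cut at about 140% in these data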;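 also: simple ratio to median IFN-gamma plus DMSO wells so 0% means no light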
NFkB act – counter-screen for STAT1 activators: NF-kappaB activation; shares compounds with STAT1 activator; HEK293T NF-kB luciferase reporter, TNF-alpha stimulated, luminescence; 100% = TNF-alpha with vehicle only; activation (% of control), % at 5.7 µM; 1,200 compounds, 43% hits;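 active = activation above the mean of solvent-only control wells plus 3 SD, set per campaign, cut at about 130% in these data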;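 also: TNF-alpha given at a submaximal dose yielding about 80% of full reporter signal; values are well signal over median control so 100% means no change and 0% no light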
STAT3 act STAT1c – human STAT3 activation in STAT1 activator counter-screen; shares compounds with STAT1 activator; U3A cells STAT3-luciferase reporter, IL-6, luminescence; cells lack STAT1; 100 = IL-6 alone, no compound effect; activation (% of control), % at 5.7 µM; 1,200 compounds, 46% hits;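 active = activation above the solvent-only control well mean plus 3 SD, set per plate batch, cut at about 110% in these data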;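 also: 0% = no luminescence and 100% = median IL-6 plus DMSO wells; higher means more STAT3 reporter activation so hits are non-selective activators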
The depositor's hits bear a star; x = not tested or not shown. Shown are actives, neighbours in structure and some others; about 4.9% of the full set was active somewhere.

SMILES | STAT1 activator | APP 5'UTR act | STAT3 blocker | STAT3 activator | NF-kB expr up | STAT1 blocker | STAT1 act conf | NFkB act | STAT3 act STAT1c
Nc1ccc(Nc2nc(-c3cccs3)cs2)cc1 | 159.9* | 311.4* | 9.2 | 93.7 | 1.74 | -65.9 | 167.6* | 141.9* | 102.3
COc1cc(CC(=O)NCC2COc3ccccc3O2)cc(OC)c1OC (stereo not drawn) | 103.3 | 9.8 | -2.6 | 103.3 | 0.95 | -6.2 | x | x | x
O=C(Nc1ccccc1Cl)c1cnccn1 | 94.0 | -6.6 | 27.2 | 82.0 | 1.12 | 7.5 | x | x | x
CCOC(=O)C1CCN(C(C(=O)NC2CCCC2)c2ccc(C)cc2)CC1 (stereo not drawn) | 103.4 | 11.1 | 12.8 | 96.6 | 1.19 | -3.8 | x | x | x
C(=C\c1nc(-c2ccccc2)no1)/c1ccccc1 | 154.0* | 135.0* | 24.4 | 82.3 | 8.61* | -59.5 | 207.3* | 121.2 | 100.7
COc1ccc(NC(=O)/C(Cl)=C(/Cl)S(=O)Cc2ccc(Cl)cc2)cn1 (stereo not drawn) | 291.5* | -95.9 | 26.0 | 79.3 | 0.18 | -202.4 | 278.2* | 46.9 | 101.0
CN(C)S(=O)(=O)c1cccc(C(=O)OCC(=O)NC2CCCc3ccccc32)c1 (stereo not drawn) | 98.2 | 1.7 | -5.3 | 104.1 | 0.97 | 2.0 | x | x | x
O=[N+]([O-])c1ccc2cn(-c3ccccc3)nc2c1 | 152.3* | 140.9* | -5.7 | 102.5 | 1.33 | -52.3 | 195.6* | 135.0* | 98.6
CCCn1nc2cc(C(=O)NCCc3cccs3)ccc2c1OCC | 124.3 | 38.8 | -2.2 | 106.3 | 1.96 | -26.5 | x | x | x
CCCc1ccc(-c2cc(NC(=O)CSc3nnc(N)s3)n(-c3ccccc3)n2)cc1 | 159.4* | 97.4 | -16.0 | 108.8 | 4.39* | -65.2 | 189.0* | 134.4* | 110.8*
CC(=O)NC(=S)Nc1sc2c(c1C#N)CCCCC2 | 166.6* | 61.8 | 23.0 | 79.6 | 1.71 | -73.3 | 186.4* | 104.7 | 90.3
Nc1ccc2nc[nH]c2c1 | 98.1 | -11.8 | 11.7 | 96.3 | 1.46 | 1.7 | x | x | x
CC1CCN(c2ncnc3ccccc23)CC1 | 95.6 | -12.5 | 31.3 | 75.7 | 0.76 | 4.7 | x | x | x
Cc1ccc(-c2nc(Nc3ccccc3)n[nH]2)cc1 | 193.2* | 188.1* | 6.5 | 95.5 | 10.1* | -101.1 | 290.2* | 153.1* | 121.7*
O=C(NC1CCCCC1)C1Cc2ccccc2CN1S(=O)(=O)c1ccc(F)cc1 (stereo not drawn) | 101.3 | 7.8 | -7.0 | 106.6 | 0.84 | -1.5 | x | x | x
Cc1nc(N)sc1-c1csc(N(C)c2ccc(O)cc2)n1 | 107.7 | 63.6 | -0.1 | 105.6 | 0.52 | -9.4 | x | x | x
CCCCS(=O)(=O)/C=C\C=C/S(=O)(=O)CCCC | 307.0* | -97.7 | 16.0 | 89.6 | 0.13 | -225.5 | 210.0* | 121.0 | 99.4
Cc1cccc(/C(N)=N/OC(=O)N2CCOCC2)c1 | 115.7 | 18.6 | 3.7 | 101.0 | 1.58 | -17.6 | x | x | x
COc1ccc(NC(=O)/C(Cl)=C(/Cl)S(=O)(=O)Cc2ccccc2)cn1 | 170.3* | -76.9 | -9.3 | 108.8 | 0.27 | -137.0 | 160.1* | 90.2 | 116.0*
CC1=CN2C(=N)/C(=C/c3ccc([N+](=O)[O-])o3)C(=O)N=C2S1 | 101.1 | -48.0 | -11.4 | 109.4 | 1.82 | -1.2 | x | x | x
N#Cc1ccc(C(=O)Nc2cccc3ncccc23)c(F)c1 | 91.8 | -10.6 | 5.7 | 93.5 | 1.04 | 10.9 | x | x | x
COc1c(C)cccc1C(=O)Nc1ccc(N2CCOCC2)c(Cl)c1 | 152.3* | 154.0* | 22.0 | 86.9 | 6.07* | -56.8 | 198.7* | 130.9 | 105.5
CC(/C=C1\SC(=S)N(CCCC(=O)Nc2ccc(C(=O)O)cc2)C1=O)=C\c1ccccc1 | 102.3 | 15.1 | 4.9 | 99.0 | 1.8 | -2.5 | x | x | x
C/C(=N\O)c1sc(-c2ccccc2)nc1C | 155.6* | 177.4* | 3.7 | 106.5 | 6.42* | -63.1 | 190.2* | 117.7 | 121.1*
CCN(CC)S(=O)(=O)c1ccc(NS(=O)(=O)CC23CCC(CC2=O)C3(C)C)cc1 (stereo not drawn) | 96.8 | -12.9 | -1.8 | 99.4 | 0.92 | 3.6 | x | x | x
SMILES | STAT1 activator | APP 5'UTR act | STAT3 blocker | STAT3 activator | NF-kB expr up | STAT1 blocker | STAT1 act conf | NFkB act | STAT3 act STAT1c
N#CC(=C1CCCC1)c1nc(-c2ccccc2)cs1 | 166.2* | 99.0 | 7.7 | 97.1 | 8.05* | -72.7 | 215.5* | 154.1* | 122.5*
O=C(CSc1nc2ccccc2c(=O)n1NC(=O)c1ccccc1)c1ccccc1 | 150.7* | 94.8 | -10.8 | 113.1 | 2.03 | -55.5 | 159.1* | 125.1 | 124.9*
O=C(O)c1ccccc1Nc1ccccc1C(=O)O | 98.7 | -1.8 | 4.3 | 100.4 | 1.12 | 1.4 | x | x | x
NC(=O)C1=C[C@H](C2CCCCC2)C[C@H](OCc2ccc(CO)cc2)O1 | 171.0* | 125.5 | x | x | 3.84* | -74.3 | 162.9* | 141.7* | 163.5*
COc1ccc(-c2csc(-c3ccc(C(=O)O)cc3)n2)cc1 | 182.1* | 129.1 | 6.0 | 105.6 | 7.57* | -91.0 | 242.0* | 146.0* | 144.2*
Nc1nnc(CCCCCc2nnc(N)s2)s1 | 96.9 | 11.2 | -9.9 | 107.7 | 1.23 | 3.4 | x | x | x
O=C(c1ccc(-c2cccc(Cl)c2Cl)o1)N1CCOCC1 | 162.4* | 108.5 | 3.9 | 100.8 | 4.54* | -72.2 | 200.6* | 143.2* | 114.5*
O=C(NC(=S)Nc1cnc2ccccc2c1)c1ccccc1 | 155.2* | 122.2 | -21.9 | 122.6 | 3.97* | -64.2 | 186.0* | 123.0 | 132.3*
Nc1cc(N)cc(-c2nc3ccccc3[nH]2)c1 | 109.4 | 15.4 | -13.6 | 117.9 | 0.56 | -10.3 | x | x | x
CCOc1ccc(-n2c(C)nc3c(cnn3-c3ccc(Cl)cc3)c2=O)cc1 | 99.2 | 9.1 | 13.6 | 90.4 | 1.11 | 0.8 | x | x | x
CC(C)CC(=O)NC(=S)Nc1ccc(NC(=O)c2ccco2)cc1 | 105.9 | -5.5 | 9.1 | 95.9 | 1.01 | -6.7 | x | x | x
COc1ccc(NC(=O)c2ccc(OC(F)F)cc2)cc1Cl | 166.1* | 103.7 | -3.5 | 105.4 | 4.37* | -75.2 | 180.8* | 129.3 | 103.4
COc1ccc2cc(-c3nc4ccccc4n3C)c(=O)oc2c1 | 154.7* | 91.8 | 0.2 | 103.0 | 3.39* | -53.2 | 168.9* | 123.8 | 117.1*
FC(F)(F)c1cccc(Cc2noc(CN3CCCC(CN4CCCC4)C3)n2)c1 (stereo not drawn) | 96.6 | 6.8 | 1.0 | 104.3 | 1.33 | 3.5 | x | x | x

Screening data (PubChem BioAssay)
